Experimental data from ChEMBL document CHEMBL5303300, “EUbOPEN Chemogenomics Library - Multiplex” (2023).
“And” between values parts separate entries of the source, which are not always exact repeats. Equal entries are not always repeated.

Test system: U2OS
Experiment: Multiplex assay against U2OS
Type: toxicity, cell-based
Conditions: human, number of replicates 2
In short: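 Cells stained live at seeding with Hoechst33342, BioTracker Green Microtubule Cytoskeleton Dye, MitoTracker Red and Annexin V Alexa Fluor 680 were imaged on a CQ1 microscope at 37°C and 5% CO2 after compound addition. Their classification by CellPathfinder machine-learning gating ran from Hoechst high-intensity objects versus normal cells, to healthy, pyknosed or fragmented nuclei among normal cells, to mitotic or apoptotic among pyknosed cells. Tubulin, mitochondrial-mass and membrane-permeability phenotypes are per cents of healthy-nucleus cells.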

[1] = 12 h, 1 µM, compound concentration 1 uM
[2] = 12 h, 10 µM, compound concentration 10 uM
[3] = 24 h, 1 µM, compound concentration 1 uM
[4] = 24 h, 10 µM, compound concentration 10 uM
[5] = 48 h, 1 µM, compound concentration 1 uM
[6] = 48 h, 10 µM, compound concentration 10 uM

## CC1=C(C)C(=O)C(C(CCCCCC(=O)O)c2ccccc2)=C(C)C1=O (stereo not given) [SERATRODAST]
[1]
  Population Apoptotic (%): 66% and 64%
  Population Fragmented Nuclei (%): 11% and 5%
  Population Healthy Nuclei (%): 80% and 84%
  Population Hoechst High Intensity Objects (%): 0%
  Population Membrane Permeable-Phenotype (%): 3% and 2%
  Population Mitochondria Different-Phenotype (%): 3% and 0%
  Population Mitotic Cells (%): 33% and 36%
  Population Normal (%): 100%
  Population Pyknosed Nuclei (%): 8% and 9%
  Population Tubulin-Different-Phenotype (%): 100% and 92%
[2]
  Population Apoptotic (%): 75% and 37%
  Population Healthy Nuclei (%): 68% and 84%
  Population Hoechst High Intensity Objects (%): 0%
  Population Membrane Permeable-Phenotype (%): 0% and 1%
  Population Mitochondria Different-Phenotype (%): 0%
  Population Mitotic Cells (%): 25% and 62%
  Population Normal (%): 100%
  Population Pyknosed Nuclei (%): 5% and 11%
  Population Tubulin-Different-Phenotype (%): 80% and 94%
[3]
  Population Apoptotic (%): 75% and 54%
  Population Fragmented Nuclei (%): 7% and 2%
  Population Healthy Nuclei (%): 82% and 88%
  Population Hoechst High Intensity Objects (%): 0%
  Population Membrane Permeable-Phenotype (%): 3%
  Population Mitochondria Different-Phenotype (%): 3% and 1%
  Population Mitotic Cells (%): 25% and 45%
  Population Normal (%): 100%
  Population Pyknosed Nuclei (%): 10% and 8%
  Population Tubulin-Different-Phenotype (%): 100% and 92%
[4]
  Population Apoptotic (%): 50% and 66%
  Population Healthy Nuclei (%): 70% and 88%
  Population Hoechst High Intensity Objects (%): 0%
  Population Membrane Permeable-Phenotype (%): 1% and 2%
  Population Mitochondria Different-Phenotype (%): 1% and 0%
  Population Mitotic Cells (%): 50% and 33%
  Population Normal (%): 100%
  Population Pyknosed Nuclei (%): 6%
  Population Tubulin-Different-Phenotype (%): 92%
[5]
  Population Apoptotic (%): 33% and 43%
  Population Fragmented Nuclei (%): 4% and 3%
  Population Healthy Nuclei (%): 89% and 91%
  Population Hoechst High Intensity Objects (%): 0%
  Population Membrane Permeable-Phenotype (%): 0% and 1%
  Population Mitochondria Different-Phenotype (%): 0%
  Population Mitotic Cells (%): 66% and 56%
  Population Normal (%): 100%
  Population Pyknosed Nuclei (%): 5% and 4%
  Population Tubulin-Different-Phenotype (%): 100% and 94%
[6]
  Population Apoptotic (%): 58%
  Population Fragmented Nuclei (%): 12% and 3%
  Population Healthy Nuclei (%): 79% and 90%
  Population Hoechst High Intensity Objects (%): 0%
  Population Membrane Permeable-Phenotype (%): 0% and 2%
  Population Mitochondria Different-Phenotype (%): 0%
  Population Mitotic Cells (%): 41%
  Population Normal (%): 99%
  Population Pyknosed Nuclei (%): 8% and 6%
  Population Tubulin-Different-Phenotype (%): 89% and 95%

## CS(=O)(=O)c1ccc(C(=O)Nc2ccc(F)c(COc3ccc(Br)cc3CNCCO)c2)c(Cl)c1.O=CO
[1]
  Population Apoptotic (%): 50% and 63%
  Population Healthy Nuclei (%): 75% and 84%
  Population Hoechst High Intensity Objects (%): 0%
  Population Mitotic Cells (%): 50% and 36%
[2]
  Population Apoptotic (%): 85% and 58%
  Population Healthy Nuclei (%): 80% and 77%
  Population Hoechst High Intensity Objects (%): 2% and 0%
  Population Mitotic Cells (%): 14% and 41%
[3]
  Population Apoptotic (%): 62% and 73%
  Population Healthy Nuclei (%): 74% and 90%
  Population Hoechst High Intensity Objects (%): 0%
  Population Mitotic Cells (%): 37% and 26%
[4]
  Population Apoptotic (%): 90% and 71%
  Population Healthy Nuclei (%): 68%
  Population Hoechst High Intensity Objects (%): 0%
[5]
  Population Apoptotic (%): 83%
  Population Healthy Nuclei (%): 81% and 87%
  Population Hoechst High Intensity Objects (%): 0%
  Population Mitotic Cells (%): 16%
[6]
  Population Apoptotic (%): 66% and 89%
  Population Healthy Nuclei (%): 45% and 67%
  Population Hoechst High Intensity Objects (%): 0%
